Laboratory results: ChEMBL document CHEMBL1137484, “Design and synthesis of opioidmimetics containing 2',6'-dimethyl-L-tyrosine and a pyrazinone-ring platform” (Bioorg Med Chem Lett, 2007)

Experiments:
[1] = molecular target: T1, Delta-type opioid receptor (Mus musculus, UniProt P32300); test: Agonist activity at delta opioid receptor in mouse vas deferens assessed as inhibition of electrically-stimulated muscle contraction; type: functional, tissue-based
Outline: (§1)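 Reference agonists run alongside: deltorphin II for delta in mouse vas deferens (MVD) and endomorphin 2 for mu in guinea pig ileum (GPI).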

[2] = molecular target: Delta-type opioid receptor (Mus musculus) (UniProt P32300); test: Agonist activity at delta opioid receptor in mouse vas deferens assessed as inhibition of electrically-stimulated muscle contraction at 10 uM; type: functional, tissue-based
[3] = molecular target: T1, Delta-type opioid receptor; test: Antagonist activity at delta opioid receptor in mouse vas deferens; type: functional, tissue-based; conditions: read-out: pA2 (converted)
Outline: (§2)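 Antagonism given as pA2: the negative log of the antagonist concentration (M) that doubles the agonist concentration needed to restore the original response. The agonist was deltorphin II in MVD (delta) and endomorphin 2 in GPI (mu).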

[4] = molecular target: Delta-type opioid receptor (Homo sapiens, UniProt P41143); test: Displacement of [3H]deltorphin 2 from delta opioid receptor
[5] = species on record: Homo sapiens; test: Selectivity for human mu opioid receptor over human delta opioid receptor
[6] = molecular target: Mu-type opioid receptor (Cavia porcellus) (UniProt P97266); test: Agonist activity at mu opioid receptor in guinea pig ileum assessed as inhibition of electrically-stimulated muscle contraction at 10 uM; type: functional, tissue-based
[7] = molecular target: T2, Mu-type opioid receptor (Cavia porcellus, UniProt P97266); test: Agonist activity at mu opioid receptor in guinea pig ileum assessed as inhibition of electrically-stimulated muscle contraction; type: functional, tissue-based; outline: as §1
[8] = molecular target: Mu-type opioid receptor (Homo sapiens, UniProt P35372); test: Displacement of [3H]DAMGO from human mu opioid receptor
[9] = molecular target: T2, Mu-type opioid receptor; test: Antagonist activity at mu opioid receptor in guinea pig ileum; type: functional, tissue-based; conditions: read-out: pA2 (converted); outline: as §2

Chain of Delta-type opioid receptor (Homo sapiens, UniProt P41143) (P41143 whole entry): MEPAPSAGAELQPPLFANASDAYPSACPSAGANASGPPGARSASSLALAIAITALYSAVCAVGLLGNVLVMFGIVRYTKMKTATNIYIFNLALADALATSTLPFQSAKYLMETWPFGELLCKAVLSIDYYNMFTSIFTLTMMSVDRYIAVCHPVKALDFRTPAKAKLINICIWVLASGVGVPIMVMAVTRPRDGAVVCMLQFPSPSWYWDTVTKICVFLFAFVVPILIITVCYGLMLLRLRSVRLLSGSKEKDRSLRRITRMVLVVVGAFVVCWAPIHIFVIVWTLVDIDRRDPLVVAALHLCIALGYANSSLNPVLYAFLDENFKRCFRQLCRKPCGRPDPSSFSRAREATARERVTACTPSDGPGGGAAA
Chain of Mu-type opioid receptor (Homo sapiens, UniProt P35372) (P35372 whole entry): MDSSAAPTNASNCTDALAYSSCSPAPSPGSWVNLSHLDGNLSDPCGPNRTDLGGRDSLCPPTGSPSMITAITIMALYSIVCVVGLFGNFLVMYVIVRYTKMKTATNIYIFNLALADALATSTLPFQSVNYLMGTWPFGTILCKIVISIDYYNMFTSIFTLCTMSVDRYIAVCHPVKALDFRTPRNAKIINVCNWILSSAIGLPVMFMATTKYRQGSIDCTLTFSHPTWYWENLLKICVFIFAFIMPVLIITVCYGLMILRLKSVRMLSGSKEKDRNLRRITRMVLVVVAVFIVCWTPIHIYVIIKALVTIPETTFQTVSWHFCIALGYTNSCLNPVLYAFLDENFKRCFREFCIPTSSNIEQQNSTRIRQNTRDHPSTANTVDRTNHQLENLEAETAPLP
Chain of Mu-type opioid receptor (Cavia porcellus) (P97266 whole entry): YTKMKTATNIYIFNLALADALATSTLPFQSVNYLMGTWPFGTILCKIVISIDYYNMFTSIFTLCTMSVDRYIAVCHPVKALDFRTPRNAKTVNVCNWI
T2 sequence (P97266 whole entry): as above
T1 sequence (P32300 whole entry): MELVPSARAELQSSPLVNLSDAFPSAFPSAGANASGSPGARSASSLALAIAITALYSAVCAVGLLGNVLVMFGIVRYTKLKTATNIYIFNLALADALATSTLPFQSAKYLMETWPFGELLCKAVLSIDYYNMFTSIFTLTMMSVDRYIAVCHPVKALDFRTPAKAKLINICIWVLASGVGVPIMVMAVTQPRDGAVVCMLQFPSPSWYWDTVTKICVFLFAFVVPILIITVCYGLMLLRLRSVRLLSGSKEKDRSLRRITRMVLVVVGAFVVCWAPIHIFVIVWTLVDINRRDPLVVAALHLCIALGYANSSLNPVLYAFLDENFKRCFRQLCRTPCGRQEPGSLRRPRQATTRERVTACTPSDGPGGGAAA
Chain of Delta-type opioid receptor (Mus musculus) (P32300 whole entry): as above

SMILES | IC50 [1] [nM] | inhibition [2] [%] | Kb [3] [nM] | Ki [4] [nM] | Ratio Ki [5] | inhibition [6] [%] | IC50 [7] [nM] | Ki [8] [nM] | Kb [9] [nM]
Cc1cc(O)cc(C)c1C[C@H](N)C(=O)NCCCc1nc(C)c(C)[nH]c1=O | > 10000 | 31.1 | > 3160 | 269 | 30 | 22.7 | > 10000 | 8.88 | –
Cc1cccc(C)c1Cc1[nH]c(=O)c(CCCCNC(=O)[C@@H](N)Cc2c(C)cc(O)cc2C)nc1C | > 10000 | 6.4 | 245 | 5.3 | 8 | – | 6270 | 0.66 | > 1000
Cc1cc(O)cc(C)c1C[C@H](N)C(=O)NCCc1nc(C)c(C)[nH]c1=O | > 10000 | 25.2 | 1350 | 93.1 | 1.2 | 45 | > 10000 | 76.5 | –
Cc1cc(O)cc(C)c1C[C@H](N)C(=O)NCCCCc1[nH]c(=O)c(C)nc1C | > 10000 | 0 | 2340 | 208 | 14 | 30.1 | > 10000 | 15.4 | > 1000
Cc1cc(O)cc(C)c1C[C@H](N)C(=O)NCCCCc1nc(C)c(CCc2ccccc2)[nH]c1=O | > 10000 | 12.8 | 447 | 55.9 | 447 | – | 15.9 | 0.125 | –
Cc1cc(O)cc(C)c1C[C@H](N)C(=O)NCc1nc(C)c(C)[nH]c1=O | > 10000 | 28.1 | 1480 | 698 | 5.4 | 20.6 | > 10000 | 129 | –
Cc1cc(O)cc(C)c1C[C@H](N)C(=O)NCCCc1nc(C)c(Cc2ccccc2)[nH]c1=O | > 10000 | 34.6 | 1230 | 59.6 | 60 | 36.7 | > 10000 | 1 | –
Cc1cc(O)cc(C)c1C[C@H](N)C(=O)NCCCCc1[nH]c(=O)cnc1C | > 10000 | 28.1 | > 3160 | 344 | 6 | 37.1 | > 10000 | 56.9 | > 1000
Cc1cc(O)cc(C)c1C[C@H](N)C(=O)NCCCc1nc(C)c(CCc2ccccc2)[nH]c1=O | > 10000 | 4.1 | 1350 | 38.2 | 69 | – | 5550 | 0.55 | > 1000
Cc1cc(O)cc(C)c1C[C@H](N)C(=O)NCCCCc1nc(C)c(C)[nH]c1=O | > 10000 | 26.2 | 2510 | 77.7 | 18 | 35.1 | > 10000 | 4.23 | 200
Cc1c[nH]c(=O)c(CCCCNC(=O)[C@@H](N)Cc2c(C)cc(O)cc2C)n1 | > 10000 | 25.7 | > 3160 | 73.8 | 119 | 47.6 | > 10000 | 0.62 | –
Cc1cc(O)cc(C)c1C[C@H](N)C(=O)NCCCCc1nc(C)c(Cc2ccccc2)[nH]c1=O | > 10000 | 19.9 | 589 | 8.6 | 20 | 39.5 | > 10000 | 0.42 | –
